{"source": "paper PMC9389372", "about": "(RSC Advances, 2022)", "key": {"[1]": {"target": "Human acetylcholinesterase (Homo sapiens, UniProt P22303)", "sequence (P22303 32-614)": "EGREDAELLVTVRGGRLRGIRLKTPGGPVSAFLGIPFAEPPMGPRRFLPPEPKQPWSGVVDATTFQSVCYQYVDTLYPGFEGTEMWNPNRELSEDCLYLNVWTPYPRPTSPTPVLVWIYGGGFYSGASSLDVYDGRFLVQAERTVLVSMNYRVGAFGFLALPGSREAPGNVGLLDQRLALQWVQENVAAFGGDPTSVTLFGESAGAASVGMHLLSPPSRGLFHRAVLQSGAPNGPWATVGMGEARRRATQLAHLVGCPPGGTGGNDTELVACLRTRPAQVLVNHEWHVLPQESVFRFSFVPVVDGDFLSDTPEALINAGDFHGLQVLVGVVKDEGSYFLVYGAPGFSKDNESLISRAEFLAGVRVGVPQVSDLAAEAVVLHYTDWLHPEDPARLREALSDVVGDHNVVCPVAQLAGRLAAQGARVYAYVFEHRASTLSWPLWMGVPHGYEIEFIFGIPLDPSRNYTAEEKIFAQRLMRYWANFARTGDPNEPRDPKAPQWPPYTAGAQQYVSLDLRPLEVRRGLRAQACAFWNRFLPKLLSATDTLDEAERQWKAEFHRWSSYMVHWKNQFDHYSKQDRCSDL", "experiment": "AChE inhibition, modified Ellman's spectrophotometric method", "type": "biochemical", "conditions": "read-out: AChE % inhibition, 10^−3 M"}, "[2]": {"target": "human butyrylcholinesterase (Homo sapiens, UniProt P06276)", "sequence (P06276 29-602)": "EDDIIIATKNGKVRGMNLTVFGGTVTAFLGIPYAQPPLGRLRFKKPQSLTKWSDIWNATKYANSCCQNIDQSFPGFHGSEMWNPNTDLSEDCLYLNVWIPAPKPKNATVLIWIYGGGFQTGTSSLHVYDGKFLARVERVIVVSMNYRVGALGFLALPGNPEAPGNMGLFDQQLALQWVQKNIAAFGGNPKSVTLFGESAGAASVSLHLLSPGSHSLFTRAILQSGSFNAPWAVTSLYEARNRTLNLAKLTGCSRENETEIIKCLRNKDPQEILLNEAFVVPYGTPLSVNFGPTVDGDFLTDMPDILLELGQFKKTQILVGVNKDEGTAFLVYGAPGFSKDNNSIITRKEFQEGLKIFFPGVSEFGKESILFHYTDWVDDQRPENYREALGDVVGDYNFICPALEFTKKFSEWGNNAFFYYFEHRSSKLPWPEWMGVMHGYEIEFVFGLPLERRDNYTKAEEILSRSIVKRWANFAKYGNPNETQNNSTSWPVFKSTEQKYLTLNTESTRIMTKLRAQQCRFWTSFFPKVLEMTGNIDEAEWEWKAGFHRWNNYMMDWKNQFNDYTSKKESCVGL", "experiment": "BChE inhibition, modified Ellman's spectrophotometric method", "type": "biochemical"}, "[3]": {"target": "T1, MAO-A (Homo sapiens, UniProt P21397)", "T1 sequence (P21397 1-527)": "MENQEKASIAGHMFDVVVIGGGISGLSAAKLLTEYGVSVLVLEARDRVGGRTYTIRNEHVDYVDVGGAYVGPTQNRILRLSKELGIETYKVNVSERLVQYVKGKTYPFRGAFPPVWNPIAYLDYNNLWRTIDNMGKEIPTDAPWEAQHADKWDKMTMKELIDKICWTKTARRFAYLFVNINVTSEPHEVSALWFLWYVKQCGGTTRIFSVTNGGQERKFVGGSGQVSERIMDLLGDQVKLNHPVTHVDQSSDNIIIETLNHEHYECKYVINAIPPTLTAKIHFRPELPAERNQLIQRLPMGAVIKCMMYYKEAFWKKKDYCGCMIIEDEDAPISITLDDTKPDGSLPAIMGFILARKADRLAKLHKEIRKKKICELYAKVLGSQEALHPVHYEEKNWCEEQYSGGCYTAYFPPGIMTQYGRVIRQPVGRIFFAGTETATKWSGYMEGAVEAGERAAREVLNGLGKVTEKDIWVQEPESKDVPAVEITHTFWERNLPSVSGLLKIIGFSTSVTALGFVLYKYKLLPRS", "experiment": "MAO-A inhibition, in vitro fluorometric method", "type": "biochemical"}, "[4]": {"target": "beta amyloid 1–42 (Aβ42) (Homo sapiens, UniProt P05067)", "sequence (P05067 672-713)": "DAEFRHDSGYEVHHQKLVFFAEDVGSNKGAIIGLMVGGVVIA", "experiment": "fluorometric beta amyloid 1–42", "type": "biochemical", "conditions": "read-out: Percent inhibition of beta amyloid 1–42 (Aβ42) peptide aggregation"}, "[5]": {"experiment": "Cytotoxicity, MTT assay", "type": "cell-based", "conditions": "mouse, NIH/3T3 mouse embryonic fibroblast cells", "how_it_was_run": "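NIH/3T3 mouse embryonic fibroblasts, incubated according to the supplier's recommendation, were seeded at 1 × 10⁴ cells per well. Viability was read by MTT assay following the group's previously described standard procedure.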"}}, "data": [{"smiles": "CN(C)CCN1CCN(Cc2ccc(C(=O)Nc3nc4ccccc4s3)cc2)CC1", "note": "[4f, N-(Benzo[d]thiazol-2-yl)-4-((4-(2-(dimethylamino)ethyl)piperazine-1-yl)methyl)benzamide]", "values": [{"measurement": "inhibition at 1000 µM", "setting": "[1]", "value": "96.4 ± 1.4", "unit": "%"}, {"measurement": "IC50", "setting": "[2]", "value": "> 1000", "unit": "µM"}, {"measurement": "inhibition at 100 µM", "setting": "[2]; read-out: BChE % inhibition", "value": "32.8 ± 0.6", "unit": "%"}, {"measurement": "inhibition at 1000 µM", "setting": "[2]; read-out: BChE % inhibition", "value": "45.3 ± 0.9", "unit": "%"}, {"measurement": "IC50", "setting": "[3]", "value": "> 100", "unit": "µM"}, {"measurement": "inhibition at 100 µM", "setting": "[3]; read-out: MAO-A % inhibition", "value": "41.3 ± 0.9", "unit": "%"}, {"measurement": "inhibition at 1000 µM", "setting": "[3]; read-out: MAO-A % inhibition", "value": "67.9 ± 1.1", "unit": "%"}, {"measurement": "inhibition at 0.01 µM", "setting": "[4]", "value": "58.6 ± 1.1", "unit": "%"}, {"measurement": "inhibition at 0.1 µM", "setting": "[4]", "value": "80.8 ± 2.1", "unit": "%"}, {"measurement": "inhibition at 1 µM", "setting": "[4]", "value": "90.6 ± 3.1", "unit": "%"}, {"measurement": "inhibition at 10 µM", "setting": "[4]", "value": "97.3 ± 3.2", "unit": "%"}, {"measurement": "IC50", "setting": "[5]", "value": "72.9 ± 2.7", "unit": "µM"}]}]}
